High-throughput results from PubChem BioAssay.
hERG rescue = hERG rescue from dofetilide block, primary screen, cell-based, CHO-hERG, FluxOR thallium flux, dofetilide IC70. Voltage-gated inwardly rectifying potassium channel KCNH2 (Homo sapiens), Q12809. dofetilide IC70 present. activation (rescue from dofetilide block), less the hit threshold, % at 10 µM. 310,000 compounds, 0.51% hits. AID 1511, 2009;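 active means activation above the mean of controls blocked by dofetilide plus 5 SD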;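 further: thallium influx through hERG after potassium depolarization seen as dye fluorescence rise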
Target sequence (Q12809 whole entry, looked up): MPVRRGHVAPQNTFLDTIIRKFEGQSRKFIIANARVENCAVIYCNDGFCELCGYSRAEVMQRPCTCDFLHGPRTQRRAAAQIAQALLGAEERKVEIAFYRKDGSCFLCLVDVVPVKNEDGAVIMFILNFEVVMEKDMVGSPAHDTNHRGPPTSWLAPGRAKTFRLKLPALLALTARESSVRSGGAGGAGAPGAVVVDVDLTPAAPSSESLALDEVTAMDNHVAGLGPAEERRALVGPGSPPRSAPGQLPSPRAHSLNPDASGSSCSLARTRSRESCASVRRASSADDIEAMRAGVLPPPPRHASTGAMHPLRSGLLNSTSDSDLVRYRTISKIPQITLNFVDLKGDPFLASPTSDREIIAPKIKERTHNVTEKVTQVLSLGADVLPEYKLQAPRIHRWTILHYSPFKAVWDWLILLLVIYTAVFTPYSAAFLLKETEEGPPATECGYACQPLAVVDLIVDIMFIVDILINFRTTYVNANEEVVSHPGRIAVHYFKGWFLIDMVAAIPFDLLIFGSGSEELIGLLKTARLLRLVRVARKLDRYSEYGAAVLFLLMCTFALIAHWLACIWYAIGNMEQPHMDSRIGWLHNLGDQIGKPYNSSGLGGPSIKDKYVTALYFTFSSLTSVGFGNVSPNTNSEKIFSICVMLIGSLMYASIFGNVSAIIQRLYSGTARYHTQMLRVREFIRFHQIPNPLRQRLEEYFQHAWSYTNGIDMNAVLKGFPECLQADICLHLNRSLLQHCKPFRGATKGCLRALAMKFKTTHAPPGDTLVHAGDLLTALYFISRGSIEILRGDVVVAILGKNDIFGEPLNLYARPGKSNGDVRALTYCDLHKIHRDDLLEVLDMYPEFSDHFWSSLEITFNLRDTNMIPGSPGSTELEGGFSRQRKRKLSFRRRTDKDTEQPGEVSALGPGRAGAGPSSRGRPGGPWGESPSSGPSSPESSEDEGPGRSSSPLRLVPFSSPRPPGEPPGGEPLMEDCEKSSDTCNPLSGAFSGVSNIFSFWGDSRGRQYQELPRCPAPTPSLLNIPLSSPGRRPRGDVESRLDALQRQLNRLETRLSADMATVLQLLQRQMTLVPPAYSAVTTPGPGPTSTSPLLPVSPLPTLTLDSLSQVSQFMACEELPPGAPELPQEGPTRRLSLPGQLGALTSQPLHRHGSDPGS
KCNK9 inh = KCNK9 potassium channel inhibitors, primary screen, HEK293 cells, thallium flux | Potassium channel subfamily K member 9 (Homo sapiens), Q9NPC2 | FluxOR thallium flux fluorescence; hits give low values | B-score at 10 µM | 310,000 compounds, 1.2% hits;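 active means ratio B-score over 3 SD below the library mean, with starting fluorescence within 5 SD of its mean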;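 further: negative B-score means less thallium flux so channel inhibition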
KCNQ1 inh = inhibitors of human KCNQ1 channel, primary screen, cell-based, thallium flux, high-throughput. 310,000 compounds, 1.3% hits. CHO-K1 KCNQ1, FluxOR thallium flux fluorescence; hits give high values. AID 2642, 2010. B-score at 10 µM;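 active means compounds whose thallium flux B-score, printed positive for inhibition, exceeds three library SD while starting fluorescence stays within three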;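 further: channel opened by potassium depolarization with thallium stimulus after 20 min compound exposure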
KCNQ1 act = potentiators or activators of KCNQ1 channel, primary screen, cell-based, thallium flux, high-throughput; Potassium voltage-gated channel subfamily KQT member 1 (Homo sapiens), P51787; 310,000 compounds, 0.35% hits; B-score at 10 µM; CHO-K1 KCNQ1, thallium flux FluxOR fluorescence; hits give high values; AID 2648, 2010;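 active means fluorescence ratio B-score, a plate-corrected score, at least three library SD, with initial intensity B-score within 5 SD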
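Medium – assay buffer, equal DMSO in all wells · Material – CHO-K1 cell line with stable KCNQ1 potassium channel expression · Signal – kinetic FluxOR thallium fluorescence, 10-s 1-Hz baseline, 110-s post-stimulus read · Compound – single concentration per compound, DMSO matched to controls · Schedule – 37 °C overnight plating, 90-min dark dye load, 20-min compound pretreatment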
Kir21 inh = inhibitors of mouse Kir2.1 inward-rectifier potassium channel. B-score at 10 µM. Inward rectifier potassium channel 2 (Mus musculus), P35561. AID 1672, 2009. HEK293-Kir2.1, FluxOR thallium flux fluorescence; hits give low values. 310,000 compounds, 0.85% hits;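 active means fluorescence ratio B-score at or below minus 3 SD of library scores, with starting-brightness B-score within 2 SD, cut at about -4.2 in these data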;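 further: channel flux triggered by added potassium and thallium sulfate stimulus; B-score of peak minus minimum fluorescence over baseline after thallium stimulus; more negative B-score means stronger Kir2.1 block with less thallium influx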
KCNK3 inh = human KCNK3 channel inhibitors, primary screen, CHO cells, FluxOR thallium flux, B-score. FluxOR fluorescence; hits give low values. B-score at 10 µM. 340,000 compounds, 0.84% hits. AID 602410, 2012;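 active means B-score under library mean minus 4 SD, starting fluorescence ratio at most library mean plus 5 SD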;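 further: more negative B-score means stronger inhibition of thallium flux through KCNK3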
KCNK9 block conf = KCNK9 potassium channel inhibitors, confirmation, HEK293 cells, thallium flux, duplicate; shares compounds with KCNK9 inh; FluxOR thallium flux fluorescence; inhibition, % at 10 µM; 4,900 compounds, 43% hits; AID 492992, 2010;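 active means thallium signal inhibited by more than 5 SD of the compound-free buffer control wells, on both duplicate plates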;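 further: 0% = assay buffer control wells without compound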
Kir21 sel = mouse Kir2.1 channel inhibition, confirmation, selectivity assay for KCNK9 modulator project, cell-based, HEK293, thallium flux; shares compounds with KCNK9 inh; Kir2.1 cells, FluxOR thallium flux fluorescence; inhibition, % at 10 µM; 4,900 compounds, 4% hits;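 active means thallium signal drop more than 5 SD beyond the mean of the no-compound control wells, seen in both duplicate plates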;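 further: signal is fluorescence rise after thallium addition divided by baseline fluorescence; plate controls were assay buffer only for no effect and full block by chlorpromazine control for full effect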
KCNK9 uninduced = thallium flux in non-induced HEK293 cells, confirmation, counter-screen for KCNK9 inhibitor project, cell-based, second counter screen, non-induced KCNK9-HEK293. 4,900 compounds, 40% hits. FluxOR thallium flux. inhibition, % at 10 µM. shares compounds with KCNK9 inh;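 active means thallium signal drop beyond 5 SD of the untreated control mean, on both duplicate plates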;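 further: plate controls were buffer only IC0 wells for no effect and SID17386958 at its maximal inhibitory level for full effect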
* = called active by the depositor. This is a sample that favours compounds with a hit; in the whole collection about 3.7% have one here.

`CSc1nc(C(=O)N2CCCC(Nc3ccc(C)c(C)c3)C2)cs1` (stereo not drawn) gave hERG rescue -7, KCNK9 inh inactive, KCNQ1 inh inactive, KCNQ1 act inactive, Kir21 inh -2.8, KCNK3 inh inactive, KCNK9 block conf inactive, Kir21 sel inactive and KCNK9 uninduced inactive.
COc1ccc(NS(=O)(=O)c2cccc(-c3n[nH]c(=S)n3Cc3ccccc3)c2)cc1 was read as hERG rescue -15, KCNK9 inh inactive, KCNQ1 inh inactive, KCNQ1 act inactive, Kir21 inh 0.8 and KCNK3 inh inactive.
`COc1ccc(Br)cc1C(=O)Nc1cccc(NC(=O)c2ccco2)c1` gave hERG rescue -21, KCNK9 inh -18*, KCNQ1 inh inactive, KCNQ1 act inactive, Kir21 inh 0.01, KCNK3 inh inactive, KCNK9 block conf 59%*, Kir21 sel inactive and KCNK9 uninduced inactive.
`O=C(CCN1CCCCC1)c1ccc2c(c1)OCCO2` gave hERG rescue 1, KCNK9 inh inactive, KCNQ1 inh inactive, KCNQ1 act inactive, Kir21 inh 0.34 and KCNK3 inh inactive.
Screening CC(C)(C)OC(=O)N1CCC(c2c(C(=O)NC3CC3)cnn2-c2ccc(Cl)cc2)CC1 returned hERG rescue -7, KCNK9 inh inactive, KCNQ1 inh inactive, KCNQ1 act inactive, Kir21 inh 3.3, KCNK3 inh inactive, KCNK9 block conf inactive, Kir21 sel inactive and KCNK9 uninduced inactive.
`COc1ccc(/C=C/C(=O)OCC(=O)NCc2ccccc2Cl)cc1OC` gave KCNK3 inh inactive.
For C/C(=N\NC(=O)c1ccccc1[N+](=O)[O-])c1ccc(Br)s1 the results were hERG rescue -12, KCNK9 inh inactive, KCNQ1 inh inactive, KCNQ1 act inactive, Kir21 inh 0.45 and KCNK3 inh inactive.
CCOCCCn1c(SCC(=O)Nc2ccc(OC)cc2)nc2ccccc2c1=O was read as hERG rescue -10, KCNK9 inh inactive, KCNQ1 inh inactive, KCNQ1 act inactive, Kir21 inh -0.13 and KCNK3 inh inactive.
For O=C(CSCC(=O)N1CCCCC1)Nc1nc(-c2ccc(Cl)s2)cs1 the results were hERG rescue -10, KCNK9 inh inactive, KCNQ1 inh inactive, KCNQ1 act inactive, Kir21 inh 0.11, KCNK3 inh inactive, KCNK9 block conf inactive, Kir21 sel inactive and KCNK9 uninduced inactive.
`CCC(C)c1ccc(NC(=O)COc2c(F)c(F)c(C(F)(F)F)c(F)c2F)cc1` (stereo not drawn) gave hERG rescue -17, KCNK9 inh inactive, KCNQ1 inh inactive, KCNQ1 act inactive, Kir21 inh 1.3, KCNK3 inh inactive, KCNK9 block conf inactive, Kir21 sel inactive and KCNK9 uninduced inactive.
CCOC(=O)C1CCCN(Cc2cc(=O)oc3cc(C)c(C)cc23)C1 (stereo not drawn) was read as hERG rescue -19, KCNK9 inh inactive, KCNQ1 inh inactive, KCNQ1 act inactive, Kir21 inh -2.7, KCNK3 inh inactive, KCNK9 block conf inactive, Kir21 sel inactive and KCNK9 uninduced inactive.
`O=C1CC(N2CCN(S(=O)(=O)c3cccc(C(F)(F)F)c3)CC2)C(=O)N1Cc1ccccc1` (stereo not drawn) gave hERG rescue -4, KCNK9 inh inactive, KCNQ1 inh inactive, KCNQ1 act inactive, Kir21 inh -0.1, KCNK3 inh inactive, KCNK9 block conf inactive, Kir21 sel inactive and KCNK9 uninduced inactive.
Screening CC(=O)Oc1ccc(C2=Cc3ccc(OC(C)=O)cc3OC2C)cc1 (stereo not drawn) returned KCNK3 inh inactive.
Cc1ccc(S(=O)(=O)Nc2ccccc2C(=O)Nc2nc(-c3ccc(F)cc3)cs2)cc1 was read as hERG rescue -16, KCNK9 inh -10*, KCNQ1 inh inactive, KCNQ1 act inactive, Kir21 inh -1.5, KCNK3 inh inactive, KCNK9 block conf 64%*, Kir21 sel inactive and KCNK9 uninduced 39%*.
`CCCOc1ccc(C2=CSC3=NCCN23)cc1` gave hERG rescue -2, KCNK9 inh inactive, KCNQ1 inh inactive, KCNQ1 act inactive, Kir21 inh -0.02 and KCNK3 inh inactive.
For Cc1nc2[nH]c(=O)n(O)c(=O)c2s1 the results were KCNK3 inh inactive.
`Fc1ccc(Sc2nc(-c3ccccc3)nnc2C(F)(F)F)cc1` gave hERG rescue -7, KCNK9 inh inactive, KCNQ1 inh inactive, KCNQ1 act inactive, Kir21 inh 0.78, KCNK3 inh inactive, KCNK9 block conf inactive, Kir21 sel inactive and KCNK9 uninduced inactive.
Screening N#CC1=CC2CN(Cc3ccccc3)C1C1C(=O)N(c3ccccc3)C(=O)C21 (stereo not drawn) returned KCNK3 inh inactive.
Screening CC(C)(C)C(=O)[C@H]1[C@H](c2ccccc2)[C@@]2(N=C(c3ccccc3)OC2=O)C2c3ccccc3C=NN21 (stereo partly drawn) returned hERG rescue -18, KCNK9 inh -9.7*, KCNQ1 inh inactive, KCNQ1 act inactive, Kir21 inh -0.52, KCNK3 inh inactive, KCNK9 block conf 29%*, Kir21 sel inactive and KCNK9 uninduced inactive.
CCN(CC)c1ccc(/C=c2\sc3nnc(-c4ccccc4Cl)n3c2=O)cc1 was read as hERG rescue 9.3*, KCNK9 inh -11*, KCNQ1 inh 7*, KCNQ1 act inactive, Kir21 inh 0.17, KCNK3 inh inactive, KCNK9 block conf 44%*, Kir21 sel inactive and KCNK9 uninduced inactive.
